Assays:
Format in all cases: functional
[1] = species on record: Rattus norvegicus; assay: In vitro inhibitory concentration required to relax KCl-induced contractions in rat bladder detrusor muscle strips
[2] = species on record: Rattus norvegicus; assay: Percent of reversal of rat bladder detrusor muscle relaxation (resulting from compound treatment) by addition of glyburide
[3] = species on record: Rattus norvegicus; assay: In vitro inhibitory concentration required to relax KCl-induced contractions in rat aortic rings; conditions: Aorta
Outline: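 Rat aortic rings were contracted with KCl and then exposed to drug. The value is the drug concentration (μM) that relaxed the KCl-induced contraction by 50%, reported ± SE.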

[4] = Rattus norvegicus, read-out: IC50

SMILES	IC50 [1, 4] [µM]	IC50 [1]	IC50 [3] [µM]	Reversal [2] [%]
CCC(C)(C)Nc1c(-c2ccc(OCCCc3ccccc3)cc2)c(=O)c1=O		Contracted		
COc1ccc(-c2c(NCC(C)c3ccccc3)c(=O)c2=O)cc1 (stereo not given)	> 30			0
COc1ccc(-c2c(NCCc3cccc(C(F)(F)F)c3)c(=O)c2=O)cc1	> 30			0
COc1ccc(-c2c(N(C)C(C)C)c(=O)c2=O)cc1	12		46.2	0
CCC(C)(C)/N=c1/c(-c2ccc(OC)cc2)c(O)c1=O	2.5		37.6	0
CCC(C)(C)Nc1c(-c2cccnc2)c(=O)c1=O	> 30			0
CCC(C)(C)/N=c1/c(-c2cccc(OC)c2)c(O)c1=O	> 30	Contracted		
COc1ccc(-c2c(NC(C)c3ccccc3)c(=O)c2=O)cc1 (stereo not given)	27			0

The next lines start with results.

IC50 [1, 4] [µM]	IC50 [1]	IC50 [3] [µM]	SMILES	Reversal [2] [%]
> 30			COc1ccc(Cc2c(NC(C)C(C)(C)C)c(=O)c2=O)cc1 (stereo not given)	0
16.2			CC(=O)C(c1ccc(C(F)(F)F)cc1)c1c(NC(C)C(C)(C)C)c(=O)c1=O (stereo not given)	0
> 30			CC(Nc1c(Cc2ccc(C#N)cc2)c(=O)c1=O)C(C)(C)C (stereo not given)	0
0.09		0.017	CCc1cc(C#N)ccc1Nc1c(N[C@H](C)C(C)(C)C)c(=O)c1=O	77
0.37		0.064	C[C@@H](Nc1c(Nc2ccc(C#N)cc2)c(=O)c1=O)C(C)(C)C	110
2.94			CC(Nc1c(/C=C/c2ccc(C#N)cc2)c(=O)c1=O)C(C)(C)C (stereo not given)	0
> 30			COc1ccc(C(C(C)=O)c2c(NC(C)C(C)(C)C)c(=O)c2=O)cc1 (stereo not given)	0
> 30			CC(Nc1c(/C=C/c2ccc(Br)cc2)c(=O)c1=O)C(C)(C)C (stereo not given)	25
